The text below walks through data of ChEMBL document CHEMBL1132302, “Identification of pharmacokinetically stable 3, 10-dibromo-8-chlorobenzocycloheptapyridine farnesyl protein transferase inhibitors with potent enzyme and cellular activities” (J Med Chem, 1999).

Data set [1] has as its target T1, Protein farnesyltransferase (Homo sapiens, UniProt P49354+P49356). Description: Inhibitory activity against Hras Farnesyltransferase (FPT). The data set is classed as protein-complex assay.
Data set [2] has as its target T1, Protein farnesyltransferase. Description: Effect on Ras processing in Cos-1 monkey kidney cells expressing either H-Ras-Val 12-CVLS or H-Ras-Val12. It counts as functional, cell-based, Cercopithecidae. The gist of the method:
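Ras processing was tested in Cos-1 monkey kidney cells transiently expressing H-Ras-Val12-CVLS or H-Ras-Val12. IC50 values are single-point determinations.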

Data set [3] has as its system NIH-3T3 (Mus musculus). Description: inhibition of tumor colony formation in soft agar.
Data set [4] is described as follows: (§1) Half life was administered by using 20%aqueous hydroxypropyl-beta-cyclodextrin (HPbetaCD) as vehicle to nude mice at a dose of 25mpk,. The data set is classed as ADME, organism-based. The note with it: mouse, in vivo, 25 mg/kg.
Data set [5] in a line: Maximum concentration (Cmax) using 20%aqueous hydroxypropyl-beta-cyclodextrin (HPbetaCD) as vehicle. compound was administered intravenously to nude mice at a dose of 25 mg/kg. The data set is classed as ADME, organism-based. On the set-up: dose 25 mg/kg, route intravenous. The note with it: mouse, in vivo, iv. The gist of the method:
(§2)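 Nude mice were dosed at 25 mpk, intravenously or orally as the line states, in 20% aqueous hydroxypropyl-β-cyclodextrin or 0.4% aqueous methyl cellulose. Serum was sampled over 24 h. Each time point came from sera of different animals.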

Data set [6] can be described thus: Maximum concentration (Cmax) using 20%aqueous hydroxypropyl-beta-cyclodextrin (HPbetaCD) as vehicle. compound was administered orally to nude mice at a dose of 25 mg/kg. It counts as ADME, organism-based. On the set-up: dose 25 mg/kg, route oral. The note with it: mouse, in vivo, po. The gist of the method:
as §2

Data set [7] can be described thus: (§3) Area under curve was determined using 20%aqueous hydroxypropyl-beta-cyclodextrin (HPbetaCD) as vehicle. Compound was administered orally to nude mice at a dose of 25 mg/kg. The data set is classed as ADME, organism-based. On the set-up: dose 25 mg/kg, route oral. The note with it: mouse, in vivo, po. The gist of the method: as §2
Data set [8] in a line: (§4) Area under curve was determined using 20%aqueous hydroxypropyl-beta-cyclodextrin (HPbetaCD) as vehicle. Compound was administered intravenously to nude mice at a dose of 25 mg/kg. It counts as ADME, organism-based. Further details: dose 25 mg/kg, route intravenous. The note with it: mouse, in vivo, iv. The gist of the method: as §2
Data set [9] can be described thus: (§5) Bioavailability in mouse (nude) using 20% aqueous hydroxypropyl-beta-cyclodextrin (HPbetaCD) as vehicle 25 mg/kg. It counts as ADME, organism-based. The note with it: in vivo.
The target in data set [10] is T1, Protein farnesyltransferase. Description: Inhibition of [3H]FPP incorporation into His6-H-Ras-CVLS by farnesyl transferase. It counts as protein-complex assay.
A further data set has as its system Mus musculus. The description is as §5. The data set is classed as organism-based.
A short description of data set [11]: as §3. The data set is classed as organism-based. On the set-up: dose 25 mg/kg. The gist of the method: as §2
Data set [12] is described as follows: as §4. On the set-up: dose 25 mg/kg. It counts as organism-based. The gist of the method: as §2
Data set [13] can be described thus: as §1. The data set is classed as organism-based.
Data set [14] in a line: Area under curve was determined using 20%aqueous hydroxypropyl-beta-cyclodextrin (HPbetaCD) as vehicle. Compound was administered orally to nude mice at a dose of 25 mg/kg (Run time = 7 hr). It counts as ADME, organism-based. Further details: dose 25 mg/kg, route oral. The note with it: mouse, in vivo, po. The gist of the method: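 Nude mice received 25 mpk in 20% aqueous hydroxypropyl-β-cyclodextrin, by the route the line gives. Serum was collected over a shortened 7-h run rather than 24 h. Each time point used sera from different animals.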

The nature of data set [15]: Bioavailability in mouse (nude) (dose 0.4% Methylcellulose (MC) as vehicle 25 mg/kg). It counts as ADME, organism-based. The note with it: in vivo.
A short description of data set [16]: Half life was administered by using 0.4% Methyl cellulose (MC) as vehicle to nude mice at a dose of 25mpk. The note with it: mouse, in vivo, 25 mg/kg.
Data set [17] in a line: Area under curve was determined using 0.4% Methyl cellulose (MC) as vehicle. Compound was administered orally to nude mice at a dose of 25 mg/kg. It counts as ADME, organism-based. The note with it: mouse, in vivo, po. On the set-up: dose 25 mg/kg, route oral. The gist of the method:
as §2

Data set [18] in a line: Maximum concentration (Cmax) using 0.4% Methyl cellulose (MC) as vehicle. compound was administered intravenously to nude mice at a dose of 25 mg/kg. The data set is classed as ADME, organism-based. Further details: dose 25 mg/kg, route intravenous. The note with it: mouse, in vivo, iv. The gist of the method: as §2
A short description of data set [19]: Maximum concentration (Cmax) using 0.4% Methyl cellulose (MC) as vehicle. compound was administered orally to nude mice at a dose of 25 mg/kg. It counts as ADME, organism-based. On the set-up: dose 25 mg/kg, route oral. The note with it: mouse, in vivo, po. The gist of the method: as §2
Data set [20] in a line: Area under curve was determined using 0.4% Methyl cellulose (MC) as vehicle. Compound was administered intravenously to nude mice at a dose of 25 mg/kg. It counts as ADME, organism-based. Further details: dose 25 mg/kg, route intravenous. The note with it: mouse, in vivo, iv. The gist of the method:
as §2

The test system of data set [21] is NIH-3T3 (Mus musculus). Description: Inhibition of tumor colony formation in soft agar.

Turning to `O=C(O)c1cncc(C(=O)N2CCC(CC(=O)N3CCC([C@H]4c5ncc(Br)cc5CCc5cc(Cl)cc(Br)c54)CC3)CC2)c1`, the concentration for half-maximal inhibition (IC50) in data set [1] is 0.8 nM; in [2] it was greater than 1000 nM; with NIH-3T3 (Mus musculus) [3], greater than 500 nM.
Regarding `NC(=O)C(=O)N1CCC(CC(=O)N2CCC([C@H]3c4ncc(Br)cc4CCc4cc(Cl)cc(Br)c43)CC2)CC1`, the half-maximal inhibitory concentration (IC50) in data set [1] is 2.7 nM; in [2] it was less than 10 nM; in the data set with NIH-3T3 (Mus musculus) [3] it was 85 nM. In data set [4], the half-life was 66 min. Besides, the Cmax was 26.2 µM in data set [5] and 7.1 µM in data set [6]. For the same compound, the values for the AUC in data set [7] and in data set [8] were 45000 ng·h/mL and 27100 ng·h/mL, respectively. In data set [9], the F is 166%.
For `C[C@@H](N)C(=O)N1CCC(CC(=O)N2CCC([C@H]3c4ncc(Br)cc4CCc4cc(Cl)cc(Br)c43)CC2)CC1`, the 50% inhibitory concentration (IC50) in [1] came to 7.9 nM; in data set [2], 39 nM; in the data set with NIH-3T3 (Mus musculus) [3] it was 200 nM.
As to `O=C(CC1CCN(CC(=O)N2CCOCC2)CC1)N1CCC([C@H]2c3ncc(Br)cc3CCc3cc(Cl)cc(Br)c32)CC1`, the IC50 in data set [2] is 25 nM; with NIH-3T3 (Mus musculus) [3] it was 100 nM; in [10], 5.3 nM.
Take `NCC(=O)N1CCC(CC(=O)N2CCC([C@H]3c4ncc(Br)cc4CCc4cc(Cl)cc(Br)c43)CC2)CC1`: the Cmax was 80 µM in data set [5] and 2.92 µM in [6]. This compound had a bioavailability in the data set on Mus musculus of 4.7%. For the same compound, the AUC in [11] came to 5840 ng·h/mL; in [12] it was 125000 ng·h/mL. In [13], this compound returned a T1/2 of 1.4 h.
For `NC(=O)c1cncc(C(=O)N2CCC(CC(=O)N3CCC([C@H]4c5ncc(Br)cc5CCc5cc(Cl)cc(Br)c54)CC3)CC2)c1`, the IC50 in data set [1] worked out at 2.2 nM; in data set [2], 21 nM; in the data set with NIH-3T3 (Mus musculus) [3] it was 500 nM.
For the compound `CN(C)C(=O)C(=O)N1CCC(CC(=O)N2CCC([C@H]3c4ncc(Br)cc4CCc4cc(Cl)cc(Br)c43)CC2)CC1`, the half-life in [4] is 62.4 min. The IC50 in [2] was determined as 10 nM; in the data set with NIH-3T3 (Mus musculus) [3] it was 120 nM. The compound further came in with an AUC at 7 h in data set [14] of 2260 ng·h/mL. Also, the values for the Cmax in data set [5] and in data set [6] were 26.3 µM and 3.2 µM, respectively. For the same compound, the AUC in [8] was found to be 7530 ng·h/mL. This compound also came in with a bioavailability in data set [9] (nude) of 30%.
On to `NS(=O)(=O)N1CCC(CC(=O)N2CCC([C@H]3c4ncc(Br)cc4CCc4cc(Cl)cc(Br)c43)CC2)CC1`, for which the highest concentration (Cmax) came to 30 µM in data set [5] and 3.6 µM in [6]. In the data set on Mus musculus, the bioavailability worked out at 22%. Also, the AUC came out at 5600 ng·h/mL in [11] and 26100 ng·h/mL in data set [12]. The compound further returned a concentration for half-maximal inhibition (IC50) with NIH-3T3 (Mus musculus) [3] of 200 nM. This compound also displayed a T1/2 in data set [13] of 1.5 h.
On to `CS(=O)(=O)N1CCC(CC(=O)N2CCC([C@H]3c4ncc(Br)cc4CCc4cc(Cl)cc(Br)c43)CC2)CC1`, for which the figures for the peak concentration (Cmax) in data set [5] and in [6] were 30 µM and 1.3 µM, respectively. In the data set with Mus musculus, the bioavailability was 10%. The AUC is 950 ng·h/mL in data set [11] and 9520 ng·h/mL in data set [12]. In [13], this compound showed a T1/2 of 0.53 h.
In the case of `O=C(CC1CCN(S(=O)(=O)c2ccccc2)CC1)N1CCC([C@H]2c3ncc(Br)cc3CCc3cc(Cl)cc(Br)c32)CC1`, inhibition in data set [1] was half-maximal at 76.1 nM (IC50).
In the data set with NIH-3T3 (Mus musculus) [3], `CCOC(=O)CNC(=O)N1CCC(CC(=O)N2CCC([C@H]3c4ncc(Br)cc4CCc4cc(Cl)cc(Br)c43)CC2)CC1` registered an IC50 of 310 nM.
With `N#CCC(=O)N1CCC(CC(=O)N2CCC([C@H]3c4ncc(Br)cc4CCc4cc(Cl)cc(Br)c43)CC2)CC1`, the bioavailability in data set [15] is 8.6%. This compound had a half-life in data set [16] of 45.6 min. Besides, the AUC was determined as 350 ng·h/mL in data set [17] and 4090 ng·h/mL in data set [20]. For the same compound, the results for the IC50 (in data set [2]; in the data set on NIH-3T3 (Mus musculus) [21]) were less than 10 nM and 120 nM, respectively. In addition, the Cmax amounted to 23.4 µM in data set [18] and 330 nM in [19].

What is called IC50 is the concentration needed to halve the response being measured. The term half-life denotes the time in which the quantity being followed falls by half. The Cmax is the peak of the concentration-time curve.
